{"source": "ChEMBL document CHEMBL1157790", "about": "“3'-bromo analogues of pyrimidine nucleosides as a new class of potent inhibitors of Mycobacterium tuberculosis” (J Med Chem, 2010)", "assay_type_in_all_cases": "functional", "key": {"[1]": {"tested_on": "Mycobacterium tuberculosis", "experiment": "Antimycobacterial activity against rifampin-resistant Mycobacterium tuberculosis H37Rv at 1 to 2 ug/ml by radiometric BACTEC assay", "method_in_brief": "(§1)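 Isoniazid- or rifampicin-resistant H37Rv, growing inoculum 2.5-5.0 × 10⁵ CFU/vial, in radiometric 7H12 (BACTEC 12B) medium at 37 °C with two-fold compound dilutions. Growth index read daily in a BACTEC 460 until the 1:100 inoculum control reached GI 30. Percent inhibition = GI test/GI control × 100.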"}, "[2]": {"tested_on": "Mycobacterium tuberculosis", "experiment": "Antimycobacterial activity against rifampin-resistant Mycobacterium tuberculosis H37Rv at 10 ug/ml by radiometric BACTEC assay", "method_in_brief": "as §1"}, "[3]": {"tested_on": "Mycobacterium tuberculosis", "experiment": "Antimycobacterial activity against isoniazid-resistant Mycobacterium tuberculosis H37Rv at 10 ug/ml by radiometric BACTEC assay", "method_in_brief": "as §1"}, "[4]": {"tested_on": "Mycobacterium tuberculosis", "experiment": "Antimycobacterial activity against isoniazid-resistant Mycobacterium tuberculosis H37Rv at 2 ug/ml by radiometric BACTEC assay", "method_in_brief": "as §1"}, "[5]": {"tested_on": "Mycobacterium tuberculosis", "experiment": "Antimycobacterial activity against isoniazid-resistant Mycobacterium tuberculosis H37Rv at 25 ug/ml by radiometric BACTEC assay", "method_in_brief": "as §1"}, "[6]": {"tested_on": "Mycobacterium tuberculosis", "experiment": "Antimycobacterial activity against rifampin-resistant Mycobacterium tuberculosis H37Rv at 5 to 10 ug/ml by radiometric BACTEC assay", "method_in_brief": "as §1"}, "[7]": {"tested_on": "Mycobacterium tuberculosis", "experiment": "Antimycobacterial activity against rifampin-resistant Mycobacterium tuberculosis H37Rv at 1 ug/ml by radiometric BACTEC assay", "method_in_brief": "as §1"}, "[8]": {"tested_on": "Mycobacterium tuberculosis", "experiment": "Antimycobacterial activity against rifampin-resistant Mycobacterium tuberculosis H37Rv at 2 ug/ml by radiometric BACTEC assay", "method_in_brief": "as §1"}}, "data": [{"smiles": "Cc1cn([C@@H]2O[C@H](CO)[C@@H](Br)[C@@H]2O)c(=O)[nH]c1=O", "values": [{"measurement": "inhibition (INH)", "setting": "[1]", "result": 50, "unit": "%"}, {"measurement": "inhibition at 10 µg/mL", "setting": "[2]", "result": 70, "unit": "%"}, {"measurement": "inhibition at 10 µg/mL", "setting": "[3]", "result": 75, "unit": "%"}, {"measurement": "inhibition at 2 µg/mL", "setting": "[4]", "result": 50, "unit": "%"}]}, {"smiles": "Cc1cn([C@H]2C[C@H](Br)[C@@H](CO)O2)c(=O)[nH]c1=O", "values": [{"measurement": "inhibition at 10 µg/mL", "setting": "[3]", "result": 50, "unit": "%"}, {"measurement": "inhibition at 25 µg/mL", "setting": "[5]", "result": 75, "unit": "%"}, {"measurement": "inhibition (INH)", "setting": "[6]", "result": 50, "unit": "%"}]}, {"smiles": "NNC(=O)c1ccncc1", "note": "[ISONIAZID]", "values": [{"measurement": "inhibition at 1 µg/mL", "setting": "[7]", "result": 100, "unit": "%"}, {"measurement": "inhibition at 2 µg/mL", "setting": "[4]", "result": 0, "unit": "%"}]}, {"smiles": "CO[C@H]1/C=C/O[C@@]2(C)Oc3c(C)c(O)c4c(O)c(c(/C=N/N5CCN(C)CC5)c(O)c4c3C2=O)NC(=O)/C(C)=C\\C=C\\[C@H](C)[C@H](O)[C@@H](C)[C@@H](O)[C@@H](C)[C@H](OC(C)=O)[C@@H]1C", "note": "[RIFAMPIN]", "values": [{"measurement": "inhibition at 2 µg/mL", "setting": "[8]", "result": 0, "unit": "%"}]}]}
